sdo1 growth: growth rescue of sdo1-depleted yeast, primary screen, S. cerevisiae, bone marrow failure model | z-score at 10 µM | hit rate 0.21% among 140,000 | S. cerevisiae sdo1-depleted JHY4D growth rescue, OD600 30 h; hits give high values; pdr5 snq2 efflux-pump mutant strain;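 active = z-score above 3 at both the 24 hr and the 30 hr optical density reads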;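 note: z-score against mean and SD of all compound wells on the same plate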
BB579 growth dn: growth inhibitors of yeast BB579 in restrictive medium, primary screen, yeast lifespan-shortening project, S. cerevisiae; hit rate 0.51% among 140,000; OD615, 48 h; inhibition, % at 10 µM;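 active = inhibition above a set limit, 3 SD over the mean compound inhibition, cut at about 44% in these data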
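Test system: S. cerevisiae DeaD strain BB579 yeast; Medium: restrictive CSMM-D medium; Compound: one dose, 10 µM compound with 0.25% DMSO; Incubation: 4 h cell preincubation, 48 h compound exposure, 30 °C humidified; Signal: OD at 615 nm; Benchmarks: amphotericin B at 10 µg/mL as positive control.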
Yeast lifespan up: compounds extending yeast replicative lifespan, primary screen, S. cerevisiae, OD615 | hit rate 0.68% among 130,000 | S. cerevisiae growth with nicotinamide; deaD strain in restrictive glucose medium | inhibition of the nicotinamide effect, % at 10 µM;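 active = inhibition above a set limit, placed 3 SD over the median of all compounds, cut at about 26% in these data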;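 note: 0% = nicotinamide-treated wells and 100% = cells grown without nicotinamide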
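Assay system: engineered S. cerevisiae DeaD replicative-lifespan strain, galactose-grown log-phase cells; medium: restrictive CSMM-D dextrose medium; also added: nicotinamide, 1.5 mM, co-present with compound; schedule: 48 h compound exposure at 30 °C, humidified; detection: absorbance at 615 nm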
HMGR II inh: inhibitors of E. faecalis class II HMGR, primary screen, biochemical, Enterococcus faecalis | inhibition, % at 10 µM | hit rate 0.41% among 190,000 | purified E. faecalis HMGR, NADPH absorbance 340 nm kinetic | HMG-CoA reductase (Enterococcus faecalis, mvaE);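 active = inhibition above a set limit, the median over all tested compounds plus 3 SD, cut at about 9.5% in these data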;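 note: enzyme runs in reverse so mevalonate oxidation gives rising NADPH absorbance; 0% = complete reaction with DMSO and 100% = background rate lacking mevalonate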
* hit, by the source's call; / = not tested or not shown. Hits are enriched below; roughly 1.3% of the tested compounds scored in any of these assays.

SMILES | sdo1 growth | BB579 growth dn | Yeast lifespan up | HMGR II inh
COc1cccc(OC2OC3COC(C)(C)OC3C(O)C2NC(C)=O)c1 (centres undefined) | / | / | / | 1
NNc1nc2c(Cl)ccc(Cl)c2s1 | -0.32 | -52 | -4 | 19*
CC(=O)NC(c1ccccc1)c1cc([N+](=O)[O-])c2cccnc2c1O (centres undefined) | / | / | / | -3
CC1=CC(=O)c2ccccc2C1=O | 1.2 | 68* | 12 | 0
Cc1ccccc1NC(=O)N1CCN(c2ncccn2)CC1 | / | / | / | -2
CCOc1cc(/C=N/NC(N)=O)cc(Br)c1OCC(=O)Nc1ccccc1C | -0.24 | -19 | 0 | -5
Cc1ccc(S(=O)(=O)ON2C(=O)c3ccccc3C2=O)c(C)c1 | -1.7 | -23 | -1 | 17*
CCCOC(=O)Cn1c(=O)c2cc3c(=O)n(CC(=O)OCCC)c(=O)c3cc2c1=O | 0.47 | -33 | -6 | -5
O=C(Cn1nc(Cl)nc1Cl)c1cc2ccccc2oc1=O | -1.6 | -29 | 42* | -1
O=C(/C=C/c1ccccc1)CC(O)(c1ccccc1)C(F)(F)C(F)F (centres undefined) | -1.9 | -42 | 40* | -2
CN(C)S(=O)(=O)c1ccc(C(=O)Nc2nc(-c3cc4ccccc4o3)cs2)cc1 | -0.59 | -57 | 28* | -4
O=C(N/N=C\c1cccc([N+](=O)[O-])c1O)C1COc2ccccc2O1 (centres undefined) | 1.2 | 64* | -6 | -5
CC1=NNC(=O)/C1=C\c1cn(-c2ccccc2)nc1-c1cccs1 | -1.9 | 96* | -2 | -4
CCOC(=O)c1c(CN(CC)CC)oc2cc(Br)c(O)cc12 | 0.39 | -62 | -12 | -8
CC1(c2ccccc2Cl)NC(=O)N(CC(=O)Nc2ccc3c(c2)OCO3)C1=O (centres undefined) | / | / | / | 0
CC(C)(CNC(=S)NCCc1ccccc1)CNC(=S)NCCc1ccccc1 | -0.3 | 73* | -5 | -4
CCOC(=O)/C(=C/c1ccc(OC(=O)c2ccccc2)cc1)C(C)=O | -1.8 | 17 | 33* | 6
COc1ccc(/C=C/C(=O)C2C(=O)C=C(C)OC2=O)cc1O (centres undefined) | 0.01 | -3 | 44* | 3
O=Cc1ccc(-c2ccccc2C(=O)O)o1 | / | / | / | -2
O=C(CSc1nnc(COc2cccc3cccnc23)o1)N1CCCC1 | / | / | / | 12*
COc1ccc([N+](=O)[O-])cc1COc1cc(C)cc2oc(=O)cc(-c3ccccc3)c12 | 0.29 | -41 | 2 | -1
O=C(Oc1coc(CSc2ncccn2)cc1=O)c1ccc(Br)o1 | -0.22 | -6 | 38* | -1
COc1ccc(N2CCN(C(CNC(C)=O)c3ccco3)CC2)cc1 (centres undefined) | / | / | / | -10
CCSc1nnc(NC(=O)CSc2nc(C)cc(C)n2)s1 | -0.02 | -39 | 36* | -5
O=C(CCN1CCCCCC1)Nc1ccc(F)cc1 | 0.4 | -58 | 64* | -2
SMILES | sdo1 growth | BB579 growth dn | Yeast lifespan up | HMGR II inh
O=C(Nc1cccnc1Cl)c1ccc2c(Cl)c3c(nc2c1)CCC3 | / | / | / | 3
CC(NC(=O)c1ccccc1)C(=O)N/N=C/c1cccc([N+](=O)[O-])c1 (centres undefined) | / | / | / | -2
CCc1ccccc1N/C(=N\S(=O)(=O)c1ccccc1)C(F)(F)F | 0.79 | -6 | 30* | -3
Cc1ccc(-c2nc(N)c3c(-c4ccc(C)cc4)nn(C(C)(C)C)c3n2)cc1 | -0.23 | -4 | -4 | -3
O=C(CCC1CCCC1)c1c(O)c2ccccc2oc1=O | -2.3 | -7 | 33* | 3
COC(=O)CCCC(=O)N1CCCC(C(=O)c2ccc(OC)cc2C)C1 (centres undefined) | / | / | / | 2
CCOc1ccc(NC(=S)N2CCCN(Cc3cc(C)ccc3C)C2)cc1 | / | / | / | -2
O=C(O)CN1C(=O)/C(=C/c2ccc(SCc3ccccc3)o2)SC1=S | / | / | / | 0
COCCNc1ccc(S(=O)(=O)N2CCCC2)cn1 | / | / | / | -5
CC(=O)n1cc(-c2ccncc2)c2ccccc21 | -0.34 | 12 | -16 | 0
Cc1nc2ccccn2c1C(=O)NC1CCCC1 | / | / | / | -5
O=C(COc1ccc(Cl)cc1)Nc1nnc(C2=COCCO2)o1 | / | / | / | -1
CN1OC(c2ccccc2)=C(CO)C1c1ccccc1 (centres undefined) | 0.12 | -34 | 51* | 2
CC1CN(C(=O)c2cccc(S(=O)(=O)Nc3ccc(Cl)cc3)c2)CC(C)O1 (centres undefined) | / | / | / | 24*
CN(c1cccc(NC(=O)c2cccc([N+](=O)[O-])c2)c1)S(C)(=O)=O | / | / | / | -5
C/C(=N\NC(=O)c1ccc([N+](=O)[O-])cc1)c1c(O)cc(C)oc1=O | / | / | / | -3
C/C(=N\Nc1nc2c(s1)CCCC2)c1ccccc1 | -1.1 | 63* | -19 | 3
C/[N+]([O-])=C\C1C(=O)CC(C)(C)CC1=O | / | / | / | -2
Cc1ccc(C(C2C(=O)CC(C)(C)CC2=O)C2C(=O)CC(C)(C)CC2=O)s1 | -1 | -40 | 34* | 1
C=C(C(=O)c1ccccc1)C(c1ccccc1)C(C)C(=O)c1ccccc1 (centres undefined) | -0.72 | -7 | 11 | 0
Cc1[nH]n(-c2ccccc2)c(=O)c1/C=N/N1C(=O)c2ccc3c4c(ccc(c24)C1=O)CC3 | 1.3 | 79* | -9 | -9
Cc1ccccc1C(=O)NNC(=S)NC(=O)c1ccccc1 | -0.46 | 27 | 30* | 4
Oc1ccc(-c2[nH]ncc2-c2ccc(Cl)cc2)c(O)c1 | -1.3 | -32 | -24 | 4
COc1ccc(C(=O)NC2CCN(CC(=O)Nc3cccc(C)c3)CC2)cc1OC | 0.26 | -20 | / | 11*
O=C(Cc1ccccc1)NCCc1cn2ccsc2n1 | 1.1 | 49* | 2 | 1
SMILES | sdo1 growth | BB579 growth dn | Yeast lifespan up | HMGR II inh
N#Cc1c(N)c(C(=O)c2ccccc2)n2c1CCCC2 | -0.03 | -14 | -13 | -1
Cc1cc(N2CCN(c3cccc(C)c3C)CC2)nc(-c2ccccc2)n1 | -2.5 | 67* | / | -1
Oc1c(N=Nc2ccccn2)ccc2ccccc12 | -0.03 | 96* | -12 | 0
CCOc1cccc(CNCCO)c1OCc1ccc(Cl)cc1Cl | 0.81 | -1 | -3 | -6
CCCn1c(C)cc(C(=O)COC(=O)c2ccc[nH]c2=O)c1C | 1.3 | 45* | 25 | -2
COc1ccc(C2CC23N=C(c2ccccc2)OC3=O)cc1 (centres undefined) | -0.57 | -14 | 45* | -3
O=[N+]([O-])c1ccc(N/N=C2/CCCCC2c2ccccn2)cc1 (centres undefined) | -1.9 | 98* | -10 | -2
C(=C\c1ccccc1)/CNCC1CCCO1 (centres undefined) | / | / | / | 11*
CN(C[C@@H](Cc1cccc2ccccc12)N(C[C@H](Cc1ccccc1)N(CCc1ccccc1)N=O)N=O)N=O | / | / | / | 12*
O=C1OCC(CO)(CO)N=C1NNc1ccccc1Cl | -2.2 | 98* | -19 | 5
CCOC(=O)CSC1=NC(=O)/C(=C/c2ccc(OC)cc2)S1 | -1.7 | -5 | 57* | -6
CCCNc1nc(Cl)nc(NC(C)(C)C)n1 | / | / | / | 0

Screens as filed in PubChem.
